The source made the active and inactive calls. The calls are words filed in the database; no cut-off is given here.

As a reminder, the Inhibition is the relative decrease from the control value, in per cent. In general, inhibition refers to the drop in the measured response relative to a control, in per cent.

The subject of one test is Streptococcus pneumoniae. Description: Antibacterial activity against Streptococcus pneumoniae up to 100 ug/ml after 16 to 20 hrs by broth microdilution method. The class given is functional, organism-based.
For test [1], the system named is Mycobacterium tuberculosis. Nature of the test: Antimycobacterial activity against Mycobacterium tuberculosis H37Ra by MABA. It is filed as functional. The arrangement: concentration or dose not given beside the values. The essentials: (§1)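 Compounds in DMSO (100× highest final concentration), diluted in 7H9GC; tested at 100, 50, 10 and 1 µg/mL in triplicate, three experiments. Frozen inoculum diluted in 7H9GC. Read visually and spectrophotometrically. […], mean given. Visual MIC = lowest concentration preventing blue-to-pink change.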

Another test deals with Bacillus subtilis. Description: Antibacterial activity against Bacillus subtilis up to 100 ug/ml after 16 to 20 hrs by broth microdilution method. The class given is functional, organism-based.
In another test the test system is Pseudomonas aeruginosa. Description: Antibacterial activity against Pseudomonas aeruginosa up to 100 ug/ml after 16 to 20 hrs by broth microdilution method. It is filed as functional, organism-based. (In general: Dilution methods test growth across graded concentrations, often in twofold steps.)
For another test, the system named is Enterococcus faecalis. Description: Antibacterial activity against Enterococcus faecalis up to 100 ug/ml after 16 to 20 hrs by broth microdilution method. It is filed as functional, organism-based.
For test [2], the system named is Staphylococcus epidermidis. Description: Antibacterial activity against Staphylococcus epidermidis up to 100 ug/ml after 16 to 20 hrs by broth microdilution method. The class given is functional, organism-based.
In test [3] the test system is Mycobacterium avium. Nature of the test: Antimycobacterial activity against Mycobacterium avium ATCC 25291. Also noted: concentration or dose not given beside the values. The class given is functional. The essentials: as §1
A further test relates to Salmonella typhimurium. Description: Antibacterial activity against Salmonella Typhimurium up to 100 ug/ml after 16 to 20 hrs by broth microdilution method. The class given is functional, organism-based. To be noted: Salmonella enterica subsp. enterica serovar Typhimurium.
The test system of the next test is Proteus vulgaris. Description: Antibacterial activity against Proteus vulgaris up to 100 ug/ml after 16 to 20 hrs by broth microdilution method. The class given is functional, organism-based.
In another test the test system is Staphylococcus aureus. Description: Antibacterial activity against Staphylococcus aureus up to 100 ug/ml after 16 to 20 hrs by broth microdilution method. It is filed as functional, organism-based.
In the next test the test system is Escherichia coli. Nature of the test: Antibacterial activity against Escherichia coli up to 100 ug/ml after 16 to 20 hrs by broth microdilution method. The class given is functional, organism-based.
Test [4] relates to Mycobacterium avium. Nature of the test: Antimycobacterial activity against Mycobacterium avium ATCC 25291 at 50 ug/mL after 24 to 48 hrs by MABA. It is filed as functional. The essentials:
as §1
In general terms: Alamar Blue is a resazurin reagent that responds to reducing activity.

Test [5] relates to Mycobacterium tuberculosis. Description: Antimycobacterial activity against Mycobacterium tuberculosis H37Ra at 100 ug/mL after 24 to 48 hrs by MABA. It is filed as functional. The essentials:
as §1

For test [6], the system named is Mycobacterium tuberculosis. Description: Antimycobacterial activity against Mycobacterium tuberculosis H37Ra at 10 ug/mL after 24 to 48 hrs by MABA. It is filed as functional. The essentials: as §1
For test [7], the system named is Mycobacterium tuberculosis. Nature of the test: Antimycobacterial activity against Mycobacterium tuberculosis H37Ra at 50 ug/mL after 24 to 48 hrs by MABA. It is filed as functional. The essentials:
as §1

The subject of the next test is HepG2. Nature of the test: Toxicity against HepG2 cells. The class given is functional, cell-based. Conditions: Homo sapiens.
For test [8], the system named is Mycobacterium avium. Description: Antimycobacterial activity against Mycobacterium avium ATCC 25291 at 100 ug/mL after 24 to 48 hrs by MABA. It is filed as functional. The essentials:
as §1

Turning to `Cc1cn(COCCO)c(=O)[nH]c1=O`, the result (with Streptococcus pneumoniae; with Bacillus subtilis; with Pseudomonas aeruginosa; in the test with Enterococcus faecalis; in test [2]; in the test with Salmonella typhimurium) was inactive. In addition, the outcome in the test on Proteus vulgaris, with Staphylococcus aureus and in the test with Escherichia coli was inactive. Also, the Inhibition (in test [1]; with Mycobacterium avium [3]) was 0% in each case.
In the case of `O=c1[nH]c(=O)n(COCCO)cc1Br`, the result (in the test with Streptococcus pneumoniae; with Bacillus subtilis; in the test with Pseudomonas aeruginosa; with Enterococcus faecalis; in [2]; in the test on Salmonella typhimurium) was inactive. Moreover, the outcome in the test on Proteus vulgaris, in the test on Staphylococcus aureus and in the test with Escherichia coli was inactive. Further, the Inhibition (in test [1]; with Mycobacterium avium [3]) was 0% in each case.
In the case of `Nc1cn(COCCO)c(=O)[nH]c1=O`, the result (in the test on Streptococcus pneumoniae; in the test on Bacillus subtilis; with Pseudomonas aeruginosa; in the test with Enterococcus faecalis; in test [2]; in the test on Salmonella typhimurium) was inactive. Moreover, the outcome with Proteus vulgaris, in the test on Staphylococcus aureus and in the test with Escherichia coli was inactive. The Inhibition (in test [1]; with Mycobacterium avium [3]) was 0% each time.
On to `CCCCCC#Cc1cn(COCCO)c(=O)[nH]c1=O`, for which the outcome (in the test with Streptococcus pneumoniae; in the test on Bacillus subtilis; in the test on Pseudomonas aeruginosa; in the test on Enterococcus faecalis; in test [2]; in the test on Salmonella typhimurium) was inactive. Further, the outcome with Proteus vulgaris, in the test with Staphylococcus aureus and with Escherichia coli was inactive. In addition, the Inhibition (in test [1]; in the test on Mycobacterium avium [3]) was 0% throughout.
Turning to `CCCCCCCCCCC#Cc1cn(COCCO)c(=O)n(C#CCCCCCCCCCC)c1=O`, the result (in the test on Streptococcus pneumoniae; in the test with Bacillus subtilis; with Pseudomonas aeruginosa; with Enterococcus faecalis; in test [2]; in the test on Salmonella typhimurium) was inactive. In addition, the result in the test with Proteus vulgaris, with Staphylococcus aureus and in the test with Escherichia coli was inactive. The Inhibition (in test [1]; in the test on Mycobacterium avium [3]) was 0% in each case.
In the case of `[N-]=[N+]=NC(CBr)c1cn(COC(CO)CO)c(=O)[nH]c1=O` (stereo not given), the result (with Streptococcus pneumoniae; with Bacillus subtilis; in the test on Pseudomonas aeruginosa; in the test with Enterococcus faecalis; in [2]; in the test with Salmonella typhimurium) was inactive. Moreover, the result with Proteus vulgaris, with Staphylococcus aureus and with Escherichia coli was inactive. Moreover, the Inhibition (in test [1]; in the test on Mycobacterium avium [3]) was 0% throughout.
Regarding `[N-]=[N+]=NC(CI)c1cn(COCCO)c(=O)[nH]c1=O` (stereo not given), the results for the inhibition at 50 µg/mL (in the test on Mycobacterium avium [4]; in test [7]) were 50% and 100%, respectively. Moreover, the outcome (in the test on Streptococcus pneumoniae; in the test on Bacillus subtilis; in the test on Pseudomonas aeruginosa; with Enterococcus faecalis; in [2]; in the test with Salmonella typhimurium) was inactive. Moreover, the result in the test with Proteus vulgaris, with Staphylococcus aureus and in the test on Escherichia coli was inactive. In addition, the inhibition at 100 µg/mL amounted to 100% in test [5] and 50% in the test with Mycobacterium avium [8]. Further, in test [6], 10 µg/mL produced 50% inhibition. The Activity result in the test on HepG2 was “Not toxic”.
On to `[N-]=[N+]=NC(CI)c1cn(COC(CO)CO)c(=O)[nH]c1=O` (stereo not given), for which the result (with Streptococcus pneumoniae; in the test with Bacillus subtilis; with Pseudomonas aeruginosa; in the test with Enterococcus faecalis; in test [2]; in the test on Salmonella typhimurium) was inactive. For the same compound, the outcome with Proteus vulgaris, in the test on Staphylococcus aureus and with Escherichia coli was inactive. The Inhibition (in test [1]; in the test with Mycobacterium avium [3]) was 0% each time.
Consider `O=c1[nH]c(=O)n(COCCO)cc1F`, for which the result (with Streptococcus pneumoniae; in the test on Bacillus subtilis; in the test with Pseudomonas aeruginosa; in the test on Enterococcus faecalis; in test [2]; in the test with Salmonella typhimurium) was inactive. The outcome in the test with Proteus vulgaris, in the test on Staphylococcus aureus and in the test on Escherichia coli was inactive. For the same compound, the Inhibition (in test [1]; with Mycobacterium avium [3]) was 0% throughout.
For `CCCCCCCCC#Cc1cn(COC(CO)CO)c(=O)[nH]c1=O`, the inhibition at 50 µg/mL with Mycobacterium avium [4] was 25%; in test [7], 100%. The result (in the test with Streptococcus pneumoniae; in the test with Bacillus subtilis; in the test with Pseudomonas aeruginosa; in the test on Enterococcus faecalis; in test [2]; with Salmonella typhimurium) was inactive. For the same compound, the outcome with Proteus vulgaris, in the test with Staphylococcus aureus and in the test on Escherichia coli was inactive. In addition, the inhibition at 100 µg/mL (in test [5]; with Mycobacterium avium [8]) was 100% in each case. Also, in test [6], the inhibition at 10 µg/mL is 50%. Also, the Activity entry in the test on HepG2 is “Not toxic”.
Take `O=c1ccn(COCCO)c(=O)[nH]1`: the outcome (with Streptococcus pneumoniae; with Bacillus subtilis; with Pseudomonas aeruginosa; in the test with Enterococcus faecalis; in test [2]; with Salmonella typhimurium) was inactive. For the same compound, the outcome in the test on Proteus vulgaris, with Staphylococcus aureus and in the test with Escherichia coli was inactive. The Inhibition (in test [1]; in the test with Mycobacterium avium [3]) was 0% each time.
With `O=c1[nH]c(=O)n(COCCO)cc1I`, the result (in the test with Streptococcus pneumoniae; in the test with Bacillus subtilis; with Pseudomonas aeruginosa; in the test on Enterococcus faecalis; in test [2]; in the test with Salmonella typhimurium) was inactive. In addition, the outcome in the test on Proteus vulgaris, in the test with Staphylococcus aureus and with Escherichia coli was inactive. Moreover, the Inhibition (in test [1]; in the test with Mycobacterium avium [3]) was 0% in each case.
With `[N-]=[N+]=NC(CBr)c1cn(COCCO)c(=O)[nH]c1=O` (stereo not given), the inhibition at 50 µg/mL (in the test on Mycobacterium avium [4]; in [7]) was 100% throughout. The outcome (in the test with Streptococcus pneumoniae; in the test on Bacillus subtilis; in the test with Pseudomonas aeruginosa; with Enterococcus faecalis; in test [2]; in the test with Salmonella typhimurium) was inactive. For the same compound, the outcome in the test with Proteus vulgaris, in the test with Staphylococcus aureus and with Escherichia coli was inactive. For the same compound, the inhibition at 100 µg/mL in test [5] is 100%. In [6], this compound had an inhibition at 10 µg/mL of 50%. Further, the Activity result in the test on HepG2 is “Not toxic”.
In the case of `C=C(N=[N+]=[N-])c1cn(COC(CO)CO)c(=O)[nH]c1=O`, the result (with Streptococcus pneumoniae; in the test on Bacillus subtilis; in the test with Pseudomonas aeruginosa; with Enterococcus faecalis; in test [2]; with Salmonella typhimurium) was inactive. The outcome in the test on Proteus vulgaris, with Staphylococcus aureus and in the test with Escherichia coli was inactive. Also, the Inhibition (in test [1]; with Mycobacterium avium [3]) was 0% each time.

The values are drawn from ChEMBL document CHEMBL1146361, “Studies on acyclic pyrimidines as inhibitors of mycobacteria” (Bioorg Med Chem, 2007).
